Screening results from PubChem BioAssay.
Compounds with a hit are over-represented: about 0.83% of the library has one in this group of screens.
V1R ag counter = counter-screen for oxytocin receptor agonists: human V1a receptor agonists | P37288 | activation, % at 3 µM | CHO-V1R cells, Fluo-8 calcium fluorescence, agonist mode; 0% DMSO, 100% 3 nM vasopressin | AID 2797 | actives 0.25% (n = 320,000);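 active means activation above the mean activation of all tested compounds plus 3 SD, per screening run, cut at about 20% in these data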;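 further: signal is peak over basal fluorescence ratio across a 100 second FLIPR read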
Target sequence (P37288 whole entry, looked up): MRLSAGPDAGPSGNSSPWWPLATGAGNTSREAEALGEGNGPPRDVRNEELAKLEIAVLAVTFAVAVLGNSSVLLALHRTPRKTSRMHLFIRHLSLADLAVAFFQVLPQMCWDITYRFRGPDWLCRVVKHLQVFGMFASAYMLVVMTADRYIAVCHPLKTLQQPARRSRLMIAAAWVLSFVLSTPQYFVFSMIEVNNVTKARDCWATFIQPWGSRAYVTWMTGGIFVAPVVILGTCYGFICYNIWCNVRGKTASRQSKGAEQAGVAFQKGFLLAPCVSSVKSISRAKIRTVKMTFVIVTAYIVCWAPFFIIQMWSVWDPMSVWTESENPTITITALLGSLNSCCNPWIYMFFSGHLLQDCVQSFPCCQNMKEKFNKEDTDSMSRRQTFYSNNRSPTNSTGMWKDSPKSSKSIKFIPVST
OXTR ag = human OXTR agonism | P30559 | CHO-OTR cells, Fluo-8 calcium fluorescence; normalized: DMSO 0%, oxytocin 100% | activation, % at 3 µM | actives 0.32% (n = 320,000) | AID 2435;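 active means activation above the mean of all tested compounds plus 3 SD, cutoff set per screening run, cut at about 20% in these data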;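 further: peak over basal fluorescence ratio from a 100 s FLIPR kinetic read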
TRPN1 ag = zebrafish TRPN1 (NompC) channel agonism | AID 1424 | actives 0.18% (n = 220,000) | HEK293 zebrafish TRPN1-YFP, Fluo-8 calcium fluorescence; 100% = response to 87 µM carbachol | activation, % at 3 µM;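 active means activation above its plate's cutoff, the mean activation of test wells on that plate plus 3 SD, cut at about 19% in these data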
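Material: zebrafish TRPN1-YFP in HEK293 cells. Doses: one dose of 3 µM, 0.3% DMSO. Incubation: dye 1 h 37 °C plus 30 min RT. Measured by: intracellular calcium fluorescence with Fluo-8.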
OXTR potentiator = human OXTR potentiation | P30559 | CHO-OTR cells, Fluo-8 calcium fluorescence, potentiator mode; 0% = oxytocin EC15, 100% = EC100 | activation, % at 3 µM | actives 0.061% (n = 320,000);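 active means activation above that plate's cutoff, the mean activation of tested compounds plus 3 SD, cut at about 6.6% in these data, passing the limit was not always enough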
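System: human OTR in CHO cells; Also added: sub-maximal oxytocin, roughly EC15; Timing: compound 6 min at room temperature before oxytocin, 100 s read; Technique: Fluo-8 intracellular calcium fluorescence, ex 470-495, em 515-575 nm; Controls: oxytocin EC15 low and EC100 high; Replication: singlicate.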
CRFR2-BP ag = agonists of human CRF-binding protein/CRF-R2 receptor complex; HEK293 CRF-R2/CRF-BP, calcium dye fluorescence (FLIPR); percent of saturating CRF peptide response; activation, % at 13.2 µM; actives 0.46% (n = 350,000); AID 588473;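 active means activation of at least 50%, plus an integration ratio under a set limit after plate pattern correction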
TRPML3 ag = agonists of human TRPML3 channel. Q8TDD5. HEK293 TRPML3-YFP, Fluo-8 calcium fluorescence; 100% = the carbachol control signal. activation, % at 3 µM. actives 0.29% (n = 220,000). AID 1448;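 active means activation above its plate's cutoff, the mean activation of the plate's test wells plus 3 SD, cut at about 12% in these data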
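Material: HEK293 cells stably carrying human TRPML3-YFP; compound dosing: single dose, 3 µM final nominal compound, 0.3% DMSO final; incubation: 1-h 37 °C dye load, 5-s basal, 120-s post-compound reads; technique: Fluo-8 intracellular calcium fluorescence, excitation 470-495 nm, emission 515-575 nm; read-out basis: percent activation from peak-to-basal fluorescence ratio, scaled between DMSO and carbachol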
OXTR ag confirm = human OXTR agonism, confirmation | actives 20% (n = 390) | activation, % at 3 µM | shares compounds with OXTR ag | CHO-OTR cells, Fluo-8 calcium fluorescence, agonist | AID 434963;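 active means mean activation above about 20% derived from the earlier single-dose screen, limit read from the data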;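 further: peak over minimum fluorescence ratio per well during a 100 second FLIPR read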
V1R ag counter 3x = counter-screen for oxytocin receptor agonists: V1a receptor agonists; shares compounds with OXTR ag; CHO-V1R cells, Fluo-8 calcium fluorescence, agonist; activation, % at 3 µM; actives 10% (n = 390); AID 434991;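 active means mean activation over triplicate exceeds the hit threshold set in the earlier primary screen, cut at about 20% in these data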;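 further: peak over basal fluorescence ratio within a 100 second read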
Numbers stand for hits; n = inactive; x = not tested or not shown.

SMILES | V1R ag counter | OXTR ag | TRPN1 ag | OXTR potentiator | CRFR2-BP ag | TRPML3 ag | OXTR ag confirm | V1R ag counter 3x
Nc1nonc1C(=O)NCCNCc1cc(Br)ccc1OCc1ccc(F)cc1 | n | 19.8 | n | n | n | n | n | n
Cc1onc(-c2ccccc2)c1C(=O)NC(=S)NNC(=O)c1ccncc1 | n | n | n | n | n | n | x | x
COc1ccc(C2=NO[C@@H]3C(=O)N(c4ccc5c(c4)OCCO5)C(=O)[C@H]23)cc1OC | n | n | n | n | n | n | x | x
COc1cc(CCC(=O)NNC(=O)c2ccc(Cl)cc2)cc(OC)c1OC | n | n | x | n | n | x | x | x
CCN(c1ccccc1)S(=O)(=O)c1cc2c(cc1C)N(C)CCO2 | n | n | x | n | n | x | x | x
COc1ccc(C2C=C(c3ccccc3)Nc3nnnn32)cc1 (configuration not stated) | n | n | n | n | n | n | x | x
COc1ccc(OCc2cc(C(=O)NCCN3CCCc4ccccc43)no2)c(Cl)c1 | n | n | x | n | n | x | x | x
O=c1c2cc(Cl)ccc2nc(-c2ccc([N+](=O)[O-])cc2)n1O | n | n | n | n | n | n | x | x
O=C1CC(c2cc(-c3ccccc3)no2)C1 | n | n | x | n | n | x | x | x
COc1cc(OC)cc(C(=O)NCC(=O)NCC(c2ccco2)N2CCCCC2)c1 (configuration not stated) | n | n | x | n | n | x | x | x
CNC[C@H](Cc1ccccc1)NC[C@@H](Cc1cccc2ccccc12)NCCc1ccc(C)cc1 | n | 21 | x | n | n | x | n | n
CCOC(=O)c1sc(NC(=O)C2CCCCC2)nc1C | n | n | x | n | n | x | x | x
N#Cc1ccsc1NC(=O)c1ccc(Cl)c([N+](=O)[O-])c1 | n | 22 | 30 | n | 67 | 19 | n | n
CCOC(=O)C(Cc1ccc(O)cc1)NC(=O)CCc1c[nH]c2ccccc12 (configuration not stated) | n | 23 | x | n | n | x | n | n
COc1cccc(C(=O)OCC(=O)Nc2ccc3c(c2)OCCO3)c1 | n | n | x | n | n | x | x | x
Cc1ccc(N(CC(=O)NC(C)(C)C)C(=O)CCC(=O)Nc2nccs2)c(C)c1 | x | x | x | x | n | x | x | x
Cc1nc2ccccc2c(=O)n1NC(=O)C1CCCCC1 | n | n | n | n | n | n | x | x
O=C(NCCCl)c1ccc(OCc2ccccc2)cc1Cl | n | 22 | n | n | n | n | n | n
O=C(Nc1cccc(Br)c1)c1ccc(Cl)c(S(=O)(=O)N2CCOCC2)c1 | n | 24 | n | n | n | n | n | n
O=c1oc2cc(O)ccc2cc1-c1nc2c(s1)CCc1ccccc1-2 | n | 26 | 25 | n | 279 | n | 160 | 181
O=C(NNC(=S)NC(=O)c1ccccc1)c1cccc([N+](=O)[O-])c1 | n | 29 | x | n | n | x | n | 21
CS(=O)(=O)N1CCCC(c2nc(-c3ccc(S(=O)(=O)NCc4ccccc4)cc3)no2)C1 (configuration not stated) | n | 20 | n | n | n | n | n | n
COc1ccccc1C(O)(c1ccccc1)c1ccccc1OC | x | x | x | x | n | x | x | x
Cc1ccc2nc(N(CCCN(C)C)C(=O)CCc3ccccc3)sc2c1 | n | 23.1 | n | n | n | n | n | n
Cc1cc(OCC(=O)Nc2ccncc2)c(C)cc1Br | n | 21 | n | n | n | n | n | n
SMILES | V1R ag counter | OXTR ag | TRPN1 ag | OXTR potentiator | CRFR2-BP ag | TRPML3 ag | OXTR ag confirm | V1R ag counter 3x
O=S(=O)(N[C@H](CO)Cc1ccccc1)c1ccc(Br)cc1F | x | x | x | x | n | x | x | x
Cc1ccc(C(C)NC(=O)/C(C#N)=C\c2c(C)[nH]c3ccccc23)cc1 (configuration not stated) | n | 27 | n | n | n | n | n | n
O=C(CSc1nnc(COc2ccc(Cl)cc2)o1)Nc1ccc(N2CCOCC2)cc1 | x | x | x | x | n | x | x | x
COc1ccc(CNC(=O)[C@H](C)NC(=O)[C@@H]2Cc3ccccc3CN2)cc1 | n | n | x | n | n | x | x | x
Cc1ccc(-c2noc(CCC(=O)NCCc3ccccc3Cl)n2)cc1 | n | 19.9 | n | n | n | n | n | n
CCOC(=O)C1CCN(C(=O)c2ccc(NS(=O)(=O)c3ccc4[nH]c(=O)[nH]c4c3)cc2)CC1 | x | x | x | x | n | x | x | x
CCCCCCCCNC(C)C(O)c1ccc(SC(C)C)cc1 (configuration not stated) | n | 23 | n | n | n | n | n | n
CCN(CC(=O)NCc1cccs1)C(=O)COc1ccc(C(C)=O)cc1 | n | n | x | n | n | x | x | x
C=CCn1c(SC(C)C(=O)c2c(N)n(C)c(=O)n(C)c2=O)nnc1-c1ccoc1C (configuration not stated) | n | n | x | n | n | x | x | x
O=C(CSc1nnc(N2CCCC2)n1-c1ccccc1Cl)N1CCN(c2ccccn2)CC1 | n | n | x | n | n | x | x | x
Cc1cc(O)ccc1C1(c2ccc(O)cc2C)OC(=O)c2ccccc21 | n | n | n | n | n | n | x | x
O=C(NCc1ccccc1)c1sc(=S)n2c1[nH]c(=O)c1ccccc12 | n | 21 | n | n | n | n | n | n
COC(=O)[C@H]1C[C@@]2(O)CN(S(=O)(=O)c3ccc(C)cc3)C[C@@]2(OC(=O)Nc2cccs2)C[C@H]1C(=O)OC | x | x | x | x | n | x | x | x
COc1ccc(NS(=O)(=O)c2ccc(C(=O)NCC3(N4CCOCC4)CCCCC3)cc2)cc1 | n | 23.8 | x | n | n | x | n | n
C=CCN1C(=O)C(Cc2ccccc2Cl)SC1=Nc1ccc(C(=O)O)cc1 (configuration not stated) | n | 21 | n | n | n | n | n | n
CCN(CC)C(=O)C1=C(C)N(CCCOC)C(=O)C(CC(=O)NCCCN(C)C)C1 (configuration not stated) | x | x | x | x | n | x | x | x
CCc1ccc(C(C#N)=CC=Cc2ccccc2)cc1 | x | x | x | x | n | x | x | x
CCCN1C(=O)S/C(=C/c2ccc(N3CCOCC3)o2)C1=O | n | 20 | n | n | 61 | n | 31 | 55
CN(C)CCCN(C(=O)CCc1ccccc1)c1nc2ccc(Cl)cc2s1 | n | 24.2 | n | n | n | n | n | n
CC(C)(C)c1ccc(C(=O)CCC(=O)OCC(=O)NCCc2ccc(S(N)(=O)=O)cc2)cc1 | n | 20 | x | n | n | x | n | n
COc1ccc2c(c1)CC/C(=C\c1ccc(OC)c(Cn3nc(C)cc3C)c1)C2=O | n | 36.5 | n | n | n | n | n | n
CCSc1nsc(NC(=O)Nc2cccc(OC)c2)n1 | n | 21.7 | x | n | n | x | n | n
COc1cc(/C=C2\Oc3cc(O)ccc3C2=O)ccc1O | n | 22 | x | n | 71 | x | n | 21
